Results collected from several papers.
Lines come from different studies, so protocols differ.
Target: Serine/threonine-protein kinase Nek3 (NEK3, Homo sapiens, UniProt P51956)
Residues used in one study (P51956 1-506): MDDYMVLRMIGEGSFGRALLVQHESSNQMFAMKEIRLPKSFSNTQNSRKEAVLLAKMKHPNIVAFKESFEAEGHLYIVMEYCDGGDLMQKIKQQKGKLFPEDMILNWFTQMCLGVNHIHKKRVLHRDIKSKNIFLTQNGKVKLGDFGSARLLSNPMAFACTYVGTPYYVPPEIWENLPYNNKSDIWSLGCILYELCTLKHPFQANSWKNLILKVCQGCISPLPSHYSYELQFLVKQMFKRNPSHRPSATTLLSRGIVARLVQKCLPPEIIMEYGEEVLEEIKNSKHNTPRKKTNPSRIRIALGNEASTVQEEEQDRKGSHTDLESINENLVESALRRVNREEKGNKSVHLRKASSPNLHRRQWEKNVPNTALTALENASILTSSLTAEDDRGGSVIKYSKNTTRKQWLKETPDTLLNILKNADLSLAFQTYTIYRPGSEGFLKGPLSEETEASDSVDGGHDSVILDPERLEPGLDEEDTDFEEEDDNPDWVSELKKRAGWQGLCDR

SMILES	effect on	mode	method	tested at	measurement	value
CC(C)(C)c1nc(-c2cccc(NS(=O)(=O)c3c(F)cccc3F)c2F)c(-c2ccnc(N)n2)s1	enzyme activity	inhibitor	radiometric	1 µM	remaining activity	85%
Cc1ccc(Nc2nccc(N(C)c3ccc4c(C)n(C)nc4c3)n2)cc1S(N)(=O)=O	enzyme activity	inhibitor	–	0.5 µM	remaining activity	94.2%
CN1CC(Oc2cnc(C#N)cc2-c2ccn3nc(NC(=O)C4CC4)cc3c2)C1	enzyme activity	inhibitor	–	1 µM	inhibition	12%
CN(C)C(=O)Cn1cc(-c2nc([C@@](C)(c3ccc(-c4cnc(N)nc4)cc3)C3CC3)no2)cn1	cell-free assay	–	competition with immobilised ligand	1 µM	remaining binding	87%
O=C1Nc2ccc(Cl)cc2C1=Cc1cc(Cl)c(O)c(Cl)c1	cell-free assay	–	–	0.5 µM	remaining signal	94%
CCCCN(CCCC)C(=O)CN1C[C@@H](c2cc(OC)c3c(c2)OCO3)[C@H](C(=O)O)[C@H]1CC(C)(C)CCC	cell-free assay	–	competition with immobilised ligand	1 µM	remaining binding	72.9%
O=C1NC(=O)c2cc(Nc3ccc(F)cc3)c(Nc3ccc(F)cc3)cc21	cell-free assay	–	–	0.5 µM	remaining signal	99.1%
CS(=O)(=O)N1CCCC(NC(=O)[C@H](CCC2CCCCC2)NC(=O)c2ccc(CNC(=O)c3cnc4ccccn34)cc2)C1 (stereo partly shown)	cell-free assay	–	competition with immobilised ligand	0.1 µM	remaining binding	100%
Cn1cnc(Br)c1C1=CN(c2ncnc3[nH]cnc23)CCS1	enzyme activity	inhibitor	radiometric	50 nM	inhibition	14.7%
Cc1cnc(NC2CCOCC2)nc1-n1cnc(C(=O)NC(CN)c2cc(F)cc(Cl)c2)c1 (stereo not shown)	enzyme activity	inhibitor	radiometric	1 µM	remaining activity	65%
Cn1nc(C(=O)NCc2ccc(C(=O)O)cc2)cc1-c1ccc2[nH]ccc2c1	cell-free assay	–	competition with immobilised ligand	0.1 µM	remaining binding	100%
c1ccc(CNc2nc(N3CCOc4ccccc43)nc3c2CCCC3)cc1	target engagement in cells	inhibitor	chemoproteomics	20 mM	inhibition	5.9%
O=C(Nc1cnn(-c2csc(C(=O)NC3COC3)c2)c1)Nc1ccccc1Cl	enzyme activity	inhibitor	–	5 µM	remaining activity	103%
Nc1ncnc2occ(-c3ccc(NC(=O)Nc4cc(C(F)(F)F)ccc4F)cc3)c12	cell-free assay	inhibitor	–	20 µM	remaining signal	63%
CC(C)(O)[C@H]1CC[C@H](Nc2ccc3ncc(-c4cccc(C(F)(F)F)c4)n3n2)CC1	enzyme activity	inhibitor	–	1 µM	remaining activity	91%
CNC(=O)c1ccc(Nc2ncc(C(F)(F)F)c(NCc3nccnc3N(C)S(C)(=O)=O)n2)cc1	cell-free assay	–	competition with immobilised ligand	0.1 µM	remaining binding	100%
Cc1cc(NC(=O)c2cccc3cc(-c4cccc5[nH]nc(N)c45)ccc23)ccc1F	enzyme activity	inhibitor	–	0.1 µM	activity vs control	83%
Nc1cnc(N2CCc3cc(S(=O)(=O)Nc4c(F)cc(Cl)cc4F)cc(N4CCCC4=O)c32)nc1	cell-free assay	–	competition with immobilised ligand	1 µM	remaining binding	100%
Cc1ccc(C(=O)Nc2ccc(CN3CCN(C)CC3)c(C(F)(F)F)c2)cc1C#Cc1cnc2cccnn12	enzyme activity	inhibitor	–	23.5 nM	remaining activity	86%
